The values that follow come from ChEMBL document CHEMBL1131102, “A new series of highly potent growth hormone-releasing peptides derived from ipamorelin” (J Med Chem, 1998).

By EC50 is commonly meant the concentration at which the effect is half-maximal. One may read the Emax as the greatest response seen or fitted, relative to the assay's reference. What is called bioavailability is dose-corrected exposure relative to a reference, in per cent. As a reminder, the AUC is concentration integrated over time.

The species named for data set [1] is Rattus norvegicus. The experiment in a line: Tested in vitro for GH-releasing potency against rat pituitary cells. The class given is functional. The note with it: Pituitary gland cell. In short, it runs like this: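 Rat pituitaries were trypsin-dispersed into single cells and cultured 3 days, then washed and stimulated 15 min with secretagogue. Supernatant GH was measured by rat GH SPA. EC50 came from a Hill fit of release above basal; Emax as % of GHRP-6 maximum. Mean ± SEM of 1–5 experiments.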

The test system of data set [2] is Rattus norvegicus. The experiment in a line: (§1) Tested in vivo for GH-releasing potency against anesthetized male rats. Format: functional. Also on record: unit not given here. In short, it runs like this:
(§2)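 Male or female rats (250 ± 25 g) were anesthetized with pentobarbital ip (50 mg/mL, 1.2 mL/kg). After 15 min, orbital blood was taken, then compound was given as an iv tail-vein bolus (2 mL/kg) and blood sampled again at 10 min. Rat GH was assayed in heparinized plasma. At least five doses, six rats per dose. ED50 by Hill fit; Emax as % of GHRP-6.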

In data set [3] the test system is Rattus norvegicus. Described as §1. The class given is functional. In short, it runs like this:
as §2

The test system of data set [4] is Rattus norvegicus. The experiment in a line: Tested in vivo for GH-releasing potency against anesthetized female rats. Format: functional. In short, it runs like this: as §2
The species entered for data set [5] is Sus scrofa. The experiment in a line: (§3) Compound was tested for GH-releasing potency against female Danish slaughter swine. The class given is functional. In short, it runs like this:
(§4)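 Swine with jugular catheters received single iv injections in increasing doses (range 0.03–500 nmol/kg), five doses per experiment at 24-h intervals. Vehicle was phosphate/citrate buffer diluted in saline with 0.5% porcine serum albumin. Blood was sampled from 1 h before to 3 h after dosing; pGH by ELISA. Basal-adjusted Cmax was fitted (Hill or Michaelis–Menten) for ED50; six swine.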

A short description of data set [6]: Oral bioavailability in dog (Beagle). Format: ADME, organism-based, Canis lupus familiaris. The note with it: in vivo. Put shortly: (§5)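 Fasted (overnight) male and female Beagle dogs; dosed po by gavage (2.7 or 1.8 mg/kg) and iv as a hind-leg-vein bolus (0.5 mg/kg), with a 1-week washout between routes. Vehicle was citrate/phosphate buffer, pH 5.0. EDTA blood was drawn from a front-leg vein up to 6 h. Plasma compound was measured by HPLC-UV after solid-phase extraction. AUC(0–6 h); f = AUCpo·doseiv/(AUCiv·dosepo).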

The subject of data set [7] is Canis familiaris. The experiment in a line: Basal GH release was measured after 0.5 mg/kg iv administration into Beagle dogs. Format: functional, Canis lupus familiaris. In short, it runs like this: (§6)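 Fasted (overnight) Beagle dogs were given compound in citrate/phosphate buffer, pH 5.0, either as a 0.5 mg/kg iv bolus in a hind-leg vein or by po gavage (2.7 or 1.8 mg/kg). Iv and po dosing were separated by a 1-week washout. EDTA blood was drawn from a front-leg vein at intervals up to 6 h. Plasma GH was measured by porcine GH ELISA.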

Data set [8] relates to Canis familiaris. The experiment in a line: Basal GH release was measured after 2.7 mg/kg po administration into Beagle dogs. The class given is functional, Canis lupus familiaris. Put shortly:
as §6

Data set [9] deals with Canis familiaris. Briefly: Area under curve was measured after po administration into Beagle dog. Format: ADME, organism-based, Canis lupus familiaris. The note with it: in vivo. In short, it runs like this: as §5
Data set [10] relates to Canis familiaris. Briefly: Basal GH release was measured after 1.8 mg/kg po administration into Beagle dogs. Format: functional, Canis lupus familiaris. Put shortly: as §6
The species named for data set [11] is Sus scrofa. The description is as §3. The class given is functional, organism-based. In short, it runs like this: as §4
Data set [12] has as its system Canis familiaris. Briefly: Area under curve was measured after iv administration into Beagle dog. The class given is ADME, organism-based, Canis lupus familiaris. The note with it: in vivo. Put shortly:
as §5

Data set [13] relates to Rattus norvegicus. Briefly: Compound was tested in vivo for GH-releasing potency against anesthetized female rats. Format: functional. Put shortly:
as §2

[14] abbreviates: Rattus norvegicus, read-out: Emax.

Several values for one entry are separate records, joined by “and”; a condition that tells them apart may be missing. Equal entries are not always repeated. Non-standard residues stand in square brackets, D forms with d. Residues, ends and D or L forms follow the SMILES beside them. d2Nal = N[C@H](Cc1ccc2ccccc2c1)C(=O)O; 3Amb = NCc1cccc(C(=O)O)c1; Aib = CC(C)(N)C(=O)O

As for `CN(C(=O)c1cccc(CN)c1)[C@H](Cc1ccc2ccccc2c1)C(=O)N(C)[C@H](Cc1ccccc1)C(N)=O`, in the data set listed under Rattus norvegicus [1], the midpoint of the response, the EC50, lay at 115 nM and the Emax is 85%.

Regarding `CNC(=O)[C@@H](Cc1ccccc1)N(C)C(=O)[C@@H](Cc1ccc2ccccc2c1)N(C)C(=O)c1cccc(CN)c1`, in the data set listed under Rattus norvegicus [1], a half-maximal effect (EC50) was put at 40 nM and the Emax turned out to be 110%.

Turning to `CN(C(=O)[C@@H](Cc1ccc2ccccc2c1)NC(=O)[C@H](Cc1c[nH]cn1)NC(=O)C(C)(C)N)[C@H](Cc1ccccc1)C(=O)N[C@@H](CCCCN)C(N)=O`, in the data set with Rattus norvegicus [2], the ED50 turned out to be 1.8. Further, the Emax in the data set with Rattus norvegicus [3] is 90%. In the data set filed under Rattus norvegicus [1], this molecule registered an EC50 of 2 nM and an Emax of 100%.

On to `C[C@H](NC(=O)[C@@H](Cc1c[nH]c2ccccc12)NC(=O)[C@@H](N)Cc1c[nH]cn1)C(=O)N[C@@H](Cc1c[nH]c2ccccc12)C(=O)N[C@H](Cc1ccccc1)C(=O)N[C@@H](CCCCN)C(N)=O` (H-H[dW]AW[dF]K-NH2), for which the Emax in the data set with Rattus norvegicus [4] was 60% and 100%. In the data set listed under Rattus norvegicus [1], this molecule had an EC50 of 2.2 nM and an Emax of 100%. For the same molecule, in the data set filed under Sus scrofa [5], the ED50 is 0.0039 µmol/kg and the Emax stood at 100%.

Consider `CC(C)(N)C(=O)N[C@@H](Cc1c[nH]cn1)C(=O)N[C@H](Cc1ccc2ccccc2c1)C(=O)N[C@H](Cc1ccccc1)C(=O)N[C@@H](CCCCN)C(N)=O` [IPAMORELIN] (H-[Aib]H[d2Nal][dF]K-NH2), for which the bioavailability in data set [6] was determined as 4%. Further, the “Basal GH” value with Canis familiaris [7] turned out to be 1.6 ng/mL; with Canis familiaris [8] it was 5.4 ng/mL. For the same molecule, the figures for the ED50 with Rattus norvegicus [2] and in the data set filed under Sus scrofa [5] were 85 and 0.0023 µmol/kg, respectively. Besides, the Emax turned out to be 120% in the data set with Rattus norvegicus [3], 85% in the data set listed under Rattus norvegicus [1] and 88% in the data set filed under Sus scrofa [5]. The same molecule yielded an EC50 in the data set filed under Rattus norvegicus [1] of 1.3 nM.

Take `CN(C(=O)[C@@H](Cc1ccc2ccccc2c1)NC(=O)c1cccc(CN)c1)[C@H](Cc1ccccc1)C(=O)N[C@@H](CCCCN)C(N)=O`: the results for the AUC in the data set with Canis familiaris [9] and with Canis familiaris [12] were 48 ng·h/mL and 137 ng·h/mL, respectively. In data set [6], this molecule had a bioavailability of 10%. The “Basal GH” value in the data set with Canis familiaris [7] and in the data set on Canis familiaris [10] was 1.2 ng/mL each time. The figures for the ED50 with Rattus norvegicus [2] and in the data set listed under Sus scrofa [11] were 80 and 2 nM/kg, respectively. In addition, the Emax was found to be 90% in the data set with Rattus norvegicus [3], 80% in the data set listed under Rattus norvegicus [1] and 70% in the data set listed under Sus scrofa [5]. The EC50 in the data set listed under Rattus norvegicus [1] is 0.5 nM.

As to `CNCc1cccc(C(=O)N[C@H](Cc2ccc3ccccc3c2)C(=O)N[C@H](Cc2ccccc2)C(=O)N[C@@H](CCCCN)C(N)=O)c1`, the ED50 with Rattus norvegicus [2] is listed as 65. Besides, the values for the Emax with Rattus norvegicus [3] and in the data set filed under Rattus norvegicus [1] were 30% and 85%, respectively. The EC50 in the data set listed under Rattus norvegicus [1] was determined as 10 nM.

Take `CN(C(=O)[C@@H](Cc1ccc2ccccc2c1)N(C)C(=O)c1cccc(CN)c1)[C@@H](CO)Cc1ccccc1`: the ED50 in the data set with Rattus norvegicus [13] was above 1000 nmol/kg. In the data set filed under Rattus norvegicus [1], this molecule registered an EC50 of 265 nM and a maximum response (Emax) of 75%.

For the molecule `CN(C(=O)c1cccc(CN)c1)[C@H](Cc1ccc2ccccc2c1)C(=O)N(C)[C@H](Cc1ccccc1)C(=O)N[C@@H](CCCCN)C(N)=O`, the ED50 with Rattus norvegicus [13] was found to be 146 nmol/kg. Besides, in the data set on Rattus norvegicus [4] (setting [14]), the Emax came out at 100%. Further, in the data set filed under Rattus norvegicus [1], the EC50 turned out to be 5 nM and the Emax was 80%.

Take `CN(C(=O)[C@H](Cc1c[nH]cn1)NC(=O)C(C)(C)N)[C@H](Cc1ccc2ccccc2c1)C(=O)N(C)[C@H](Cc1ccccc1)C(=O)N[C@@H](CCCCN)C(N)=O`: the ED50 with Rattus norvegicus [13] stood at 14 nmol/kg. In the data set listed under Rattus norvegicus [1], this molecule showed an EC50 of 1.5 nM and an Emax of 85%.

With `NCCCC[C@H](NC(=O)[C@@H](Cc1ccccc1)NC(=O)[C@@H](Cc1ccc2ccccc2c1)NC(=O)c1ccc(CN)cc1)C(N)=O`, in the data set filed under Rattus norvegicus [1], the EC50 is 110 nM and the Emax was determined as 50%.

Consider `NCCCC[C@H](NC(=O)[C@@H](Cc1ccccc1)NC(=O)[C@@H](Cc1ccc2ccccc2c1)NC(=O)c1ccccc1CN)C(N)=O`, for which, in the data set filed under Rattus norvegicus [1], a half-maximal response (EC50) required 85 nM and the Emax was found to be 60%.

Consider `C[C@H](NC(=O)[C@@H](Cc1ccc2ccccc2c1)NC(=O)[C@@H](C)N)C(=O)N[C@@H](Cc1c[nH]c2ccccc12)C(=O)N[C@H](Cc1ccccc1)C(=O)N[C@@H](CCCCN)C(N)=O` [PRALMORELIN] (H-[dA][d2Nal]AW[dF]K-NH2), for which the Emax with Rattus norvegicus [4] stood at 90%; in the data set on Rattus norvegicus [4] (setting [14]), 100%; in the data set filed under Rattus norvegicus [1], 85%; in the data set filed under Sus scrofa [5], 75%. The molecule further showed a 50% effective concentration (EC50) in the data set listed under Rattus norvegicus [1] of 1.8 nM. The molecule further returned an ED50 in the data set listed under Sus scrofa [5] of 0.0006 µmol/kg.

As to `NCCCC[C@H](NC(=O)[C@@H](Cc1ccccc1)NC(=O)[C@@H](Cc1ccc2ccccc2c1)NC(=O)c1cccc(CN)c1)C(N)=O` (H-[3Amb][d2Nal][dF]K-NH2), the ED50 in the data set with Rattus norvegicus [2] was above 4800. The Emax in the data set listed under Rattus norvegicus [1] worked out at 85%.

Turning to `CN(C(=O)[C@@H](Cc1ccc2ccccc2c1)NC(=O)c1cccc(CN)c1)[C@H](Cc1ccccc1)C(N)=O`, the ED50 in the data set with Rattus norvegicus [13] is above 1000 nmol/kg. In addition, in the data set listed under Rattus norvegicus [1], the EC50 came to 170 nM and the Emax amounted to 85%.

With `CNC(=O)[C@@H](Cc1ccccc1)N(C)C(=O)[C@@H](Cc1ccc2ccccc2c1)N(C)C(=O)[C@H](Cc1c[nH]cn1)NC(=O)C(C)(C)N`, in the data set listed under Rattus norvegicus [1], a half-maximal effect (EC50) was put at 3.8 nM and the Emax came out at 110%.
